From PubChem BioAssay
RGS4 inh = human RGS4 inhibition; P49798; HEK293 M3R/RGS4 inducible, Fluo-4 calcium flux; active compounds read high; triggered by carbachol at its EC20; B-score at 10 µM; 0.45% of 310,000 active; AID 463165;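 active = B-score, a plate-corrected calcium signal, over three deviations above library mean, with baseline fluorescence within five deviations of library mean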;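 also: RGS4 expression induced by doxycycline in cells with stable M3 receptor; B-score is computed from the integrated fluorescence ratio over baseline after carbachol; higher B-score means a larger calcium signal and so more RGS4 inhibition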
Target sequence (P49798 whole entry, looked up): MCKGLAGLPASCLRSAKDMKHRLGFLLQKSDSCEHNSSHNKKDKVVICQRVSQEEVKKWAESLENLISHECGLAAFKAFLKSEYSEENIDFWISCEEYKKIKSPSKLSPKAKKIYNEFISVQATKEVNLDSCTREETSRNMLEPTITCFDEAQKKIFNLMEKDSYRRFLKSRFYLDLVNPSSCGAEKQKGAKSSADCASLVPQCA
MrgX1 PAM = human MrgX1 positive allosteric modulation, primary screen; B-score at 10 µM; MrgX1-HEK293, Fluo-4 calcium flux, FDSS; active compounds read high; 0.63% of 310,000 active;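 active = plate-corrected calcium response at least 3 library SD above typical, normal starting fluorescence, not activating the receptor alone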;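 also: compound read alongside a low EC10 to EC30 dose of BAM8-22 agonist; peak minus trough fluorescence over baseline measured at the second addition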
Target sequence (Q96LB2 whole entry, looked up): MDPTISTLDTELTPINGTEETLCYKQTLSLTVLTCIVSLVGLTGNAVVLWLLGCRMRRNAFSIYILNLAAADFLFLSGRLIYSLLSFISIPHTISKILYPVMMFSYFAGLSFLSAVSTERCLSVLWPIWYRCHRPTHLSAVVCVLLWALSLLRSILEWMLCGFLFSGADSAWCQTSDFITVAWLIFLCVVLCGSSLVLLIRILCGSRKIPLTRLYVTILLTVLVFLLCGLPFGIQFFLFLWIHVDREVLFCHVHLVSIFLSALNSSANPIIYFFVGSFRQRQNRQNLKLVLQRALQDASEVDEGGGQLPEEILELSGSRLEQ
MrgX1 ag = human MrgX1 receptor agonism, primary screen | Q96LB2 | 0.44% of 310,000 active | B-score at 10 µM | MrgX1-HEK293 cells, Fluo-4 calcium fluorescence, agonist mode; active compounds read high;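 active = calcium response B-score plate-corrected fluorescence ratio at least 3 library SD, with starting fluorescence B-score inside 5 SD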
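Material – MrgX1-expressing HEK293 cells · Input – 15,000 cells seeded per well · Dosing – compound as first of three additions · Times – overnight seeding, then 1 h dark dye loading · Measured by – kinetic Fluo-4 NW fluorescence of intracellular calcium · Read-out – B-scored fluorescence response ratio · Benchmarks – positive and negative control wells on each plate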
RGS4 act = RGS4 potentiation or activation. HEK293 M3R/inducible RGS4, carbachol calcium flux Fluo4; active compounds read low. B-score at 10 µM. 0.92% of 310,000 active. AID 463111;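 active = B-score of the integrated calcium signal more than 4 SD below the library mean, with starting fluorescence not abnormally high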;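 also: negative B-score means reduced calcium response which marks RGS4 activation or potentiation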
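Assay system: Inducible-RGS4 HEK293 cells carrying M3 receptor | Schedule: Compound preincubation 20 min at room temperature before agonist | Signal: Kinetic calcium fluorescence imaging with Fluo4-AM dye, 2 µM | Read-out basis: B score from integrated fluorescence ratio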
MrgX1 antagonist = antagonists of human MrgX1 receptor | AID 588676 | MRGX1-HEK293 calcium flux, Fluo-4, BAM8-22 antagonism; active compounds read low | B-score at 10 µM | 1.3% of 310,000 active | Q96LB2;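 active = calcium-response B-score plate-corrected more than 3 library SD below zero, starting fluorescence within 5 deviations, no agonist response on first addition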;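 also: peak minus trough fluorescence over baseline after final BAM8-22 challenge near maximal dose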
MrgX1 ant reconf = human MrgX1 receptor antagonism, re-confirmation screen; shares compounds with MrgX1 antagonist; MrgX1-HEK293, BAM8-22 calcium flux, Fluo-4; active compounds read low; remaining BAM8-22 calcium response % of control (active compounds read low), % at 10 µM; 19% of 2,300 active; AID 602420;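 active = remaining agonist calcium response no higher than 100% minus 3 SD of agonist-only control wells, with starting fluorescence near control levels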;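 also: agonist BAM8-22 given at a near maximal EC90 to ECmax level; peak minus minimum fluorescence divided by baseline after agonist addition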
HEK293 Ca flux = counter-screen for MrgX1 antagonists: effect in parental HEK293 cells. shares compounds with MrgX1 antagonist. Fluo-4 calcium fluorescence, FDSS. fluorescence ratio F(max-min)/F0 at 10 µM. 2% of 4,000 active. AID 624111;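 active = duplicate-averaged calcium fluorescence ratio at least three times the standard deviation of buffer wells, a nonspecific response in parental cells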
HEK293 Ca counter = MrgX1 allosteric activator counter-screen hit in parental HEK293 cells; shares compounds with MrgX1 antagonist; 0.4% of 4,000 active; fluorescence ratio F(max-min)/F0 at 10 µM; parental HEK293 calcium flux, Fluo-4 fluorescence ratio; active compounds read high;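 active = calcium fluorescence ratio, averaged over duplicates, at least 3 SD of the buffer-well ratio, meaning a nonspecific response in receptor-free cells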;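 also: untransfected parental HEK293 lacking MrgX1 used as counterscreen for MrgX1 allosteric activators; fluorescence change taken during the second addition on a kinetic imager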
HEK293 Ca cntr2 = counter-screen for MrgX1 activators: effect in parental HEK293 cells; shares compounds with MrgX1 antagonist; Fluo-4 calcium fluorescence (FDSS); active compounds read high; fluorescence ratio F(max-min)/F0 at 10 µM; 8.7% of 4,000 active; AID 624115;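 active = calcium fluorescence ratio at least three times the spread of buffer wells, meaning a non-specific response in parental cells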
A number is an active result; n = inactive; x = no result shown. Shown are actives, neighbours in structure and some others; about 3.5% of the full set was active somewhere.

SMILES	RGS4 inh	MrgX1 PAM	MrgX1 ag	RGS4 act	MrgX1 antagonist	MrgX1 ant reconf	HEK293 Ca flux	HEK293 Ca counter	HEK293 Ca cntr2
O=C(NCc1ccccc1)C(=O)NCC1CCCN1S(=O)(=O)c1cccs1 (stereo not given)	n	n	n	n	-16	n	n	n	n
Cc1ccc(S(=O)(=O)NC(=O)c2ccccc2)cc1C(C)C	n	n	n	n	-8.1	n	n	n	n
O=C(CC1C(=O)NCCN1Cc1ccc(-c2ccccc2)cc1)NCCCn1ccnc1 (stereo not given)	n	n	n	n	n	x	x	x	x
Cc1noc(NS(=O)(=O)c2ccc(N/C=C\C(=O)c3cccs3)cc2)c1C	n	n	n	n	n	x	x	x	x
O=S(=O)(c1ccc(F)cc1)N1CCC(N2CCCCCC2)CC1	n	n	n	n	-11	n	n	n	n
COc1cc(NC(=S)NC(=O)c2ccc(C(C)(C)C)cc2)ccc1NC(=O)c1cccs1	n	n	n	n	-6.24	80.5%	n	n	n
CC(NC(=O)Cn1cnnn1)C12CC3CC(CC(C3)C1)C2 (stereo not given)	n	n	n	n	-6.8	n	n	n	n
COc1ccc(-c2nc(N3CCC(C)CC3)[nH]c(=O)c2C#N)cc1	n	n	n	n	-5.63	n	n	n	n
CCOc1ccc(C(NC(=O)CC)c2c(O)ccc3ccccc23)cc1 (stereo not given)	n	n	n	n	n	x	x	x	x
O=C(Cn1c(NCCO)nc2ccccc21)NCC1CCCO1 (stereo not given)	n	n	n	n	-4.7	n	n	n	n
COc1ccccc1OCC(=O)Nc1nonc1NC(=O)COc1ccccc1OC	n	n	n	n	n	x	x	x	x
O=S(=O)(NC1c2cccc3cccc(c23)C1N1CCNCC1)c1ccc(Cl)cc1 (stereo not given)	n	n	n	n	-5.75	83.6%	n	n	n
COc1cccc(OC)c1C(=O)Nc1ccccc1N1CCCC1	n	n	n	n	n	x	x	x	x
C/C=C/c1ccc(Oc2nnnn2-c2ccc(C(=O)O)cc2)c(OC)c1	n	n	n	n	-4.6	n	n	n	n
Cc1ccc(C)c(OC2=NS(=O)(=O)c3ccccc32)c1	n	n	n	n	-4.8	n	n	n	n
CC(NC(=S)NC1CCCCC1)c1ccc(C(C)(C)C)cc1 (stereo not given)	n	n	n	n	-6.8	51%	n	n	n
O=c1[nH]c(/C=C/c2cccc([N+](=O)[O-])c2)c([N+](=O)[O-])c(=O)[nH]1	n	n	n	n	n	x	x	x	x
CCOC(=O)c1ccc(NC(=O)CN(c2ccc(C)cc2)S(=O)(=O)c2c(C)n[nH]c2C)cc1	n	n	n	n	-6.2	n	n	n	52
COC(=O)C1=NNC2C(=O)N(c3ccc(C)cc3)C(=O)C12 (stereo not given)	n	n	n	n	n	x	x	x	x
COc1ccc(S(=O)(=O)N2CCC(C(=O)NCCC(=O)Nc3ccc(Cl)cc3)CC2)cc1	n	n	n	n	n	x	x	x	x
O=C1c2ccccc2NC(c2ccc(Cl)cc2Cl)N1O (stereo not given)	n	n	n	n	n	x	x	x	x
O=C(NCCc1ccccc1)C(NS(=O)(=O)c1cccc2nsnc12)c1ccccc1 (stereo not given)	n	n	n	n	-4.71	n	n	n	n
COC(=O)c1cc(=O)n(Cc2ccc(F)cc2)c(=Nc2ccccc2)s1	n	n	n	n	n	x	x	x	x
Cc1cccc2sc(NNC(=O)c3cc(=O)c4ccccc4o3)nc12	n	n	n	n	n	x	x	x	x
CCOC(=O)Cn1ccc(NC(=O)COc2ccc(F)cc2F)n1	n	n	n	n	n	x	x	x	x
SMILES	RGS4 inh	MrgX1 PAM	MrgX1 ag	RGS4 act	MrgX1 antagonist	MrgX1 ant reconf	HEK293 Ca flux	HEK293 Ca counter	HEK293 Ca cntr2
COC(=O)c1sc(-c2ccc(C(C)(C)C)cc2)cc1NC(=O)COCC(=O)O	n	n	n	n	-4.7	68%	n	n	60
CNc1c([N+](=O)[O-])cnn1-c1ccccn1	n	n	n	n	n	x	x	x	x
COc1ccc(/C=C/c2nc3cc(-c4ccccc4)ccc3o2)cc1O	n	n	n	n	-4.55	n	n	n	n
CNC[C@H](NC[C@@H](NCCCc1ccccc1)c1ccccc1)[C@H](C)O	n	n	n	n	n	x	x	x	x
CCN1c2ccc(S(=O)(=O)N3CCOCC3)cc2N(Cc2ccc(OC)cc2)C1C (stereo not given)	n	n	n	n	-4.7	n	n	n	n
COC1CCN(C(=O)CC2C(=O)NCCN2CC(C)(C)C)CC1 (stereo not given)	n	n	n	n	n	x	x	x	x
CCC(=O)Nc1c(C(=O)N2CCN(c3ccccn3)CC2)cnn1-c1ccc(C)cc1	n	n	n	n	-7.5	n	n	n	n
O=C(Nc1cccnc1)Nc1ccc(F)c(Cl)c1	n	n	n	n	-5.2	69%	n	n	n
CC(=O)NC1C(=O)N(CCN2CCOCC2)c2ccc(Br)cc21 (stereo not given)	n	n	n	n	-9.3	n	n	n	47
Cc1noc(/C=C/c2ccco2)c1S(=O)(=O)N1CCC(C(=O)N2c3ccccc3CC2C)CC1 (stereo not given)	n	n	n	n	n	x	x	x	x
COc1ccc(N2CCN(C3CCCN(Cc4cccc(OC)c4)C3)CC2)cc1 (stereo not given)	n	n	n	n	n	x	x	x	x
CCC(CC)c1nnc(NC(=O)c2ccc(N3CCCC3=O)cc2)s1	n	n	n	n	-4.93	n	n	n	n
CCCc1nn2c(=O)cc(CSCC(=O)Nc3ccc(OC)cc3)nc2s1	n	n	n	n	n	x	x	x	x
CNCCOc1ccccc1-c1ccccc1	n	n	n	n	n	x	x	x	x
O=C(NCCc1ccccc1)C1CCN(S(=O)(=O)N2CCC3(CC2)OCCO3)CC1	n	n	n	n	-6.01	n	n	n	n
OC(CC#CCN1CCCC1)(c1ccccc1)c1ccccc1	n	n	n	n	n	x	x	x	x
COC(=O)C1CSC(C(=O)OC)N1C(=O)CN1CCN(c2ccccc2)CC1 (stereo not given)	n	n	n	n	-8.1	77.3%	n	n	n
COc1ccc(-n2nc3c(c2NC(=O)C2CC(=O)N(c4ccccc4)C2)CS(=O)(=O)C3)cc1 (stereo not given)	n	n	n	n	n	x	x	x	x
CN(C)CCN1CC(O)=C(c2nc3ccccc3s2)C1=N	n	n	n	n	-5.7	n	n	n	n
Cc1ccc(-c2nc3cc(Br)cnc3nc2-c2ccc(C)cc2)cc1	n	n	n	n	n	x	x	x	x
